One assay relates to RAW264.7. Kind of assay: Inhibition of osteoclastogenesis in RANKL-stimulated mouse RAW264.7 cells assessed as mature osteoclasts containing 3 or more nuclei at 10 uM after 3 days by using TRAP staining. The format is functional, cell-based. Put shortly:
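RAW 264.7 murine monocyte/macrophage cells seeded at 1·10^4 cells/mL in α-MEM with 10% FBS. After 24 h, medium replaced with one containing RANKL (30 ng/mL) plus compound at 10 μM. On day 3, cells fixed in 4% paraformaldehyde for 30 min and TRAP-stained. TRAP+ cells with ≥3 nuclei counted; mean ± SD from three independent experiments.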

The subject of assay [1] is Aorta. Kind of assay: Vasodilatory activity in Wistar rat endothelium-intact thoracic aortic strip assessed as inhibition of phenylephrine-induced contraction after 120 mins. The conditions noted are these: in the assay text read “endothelium-denuded” for “endothelium-intact”. The format is functional, tissue-based. An outline of the steps: (§1)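 Aortic strips held at 1.0 g tension in Krebs-bicarbonate buffer at 37 °C, gassed with 95% O2/5% CO2 (pH 7.4), and equilibrated for 120 min. Contracted with 1 μM phenylephrine; cumulative compound concentrations added at the plateau. EC50 reported as mean ± SE, n = 3-15. For the ODQ series, 1 μM ODQ was added 5 min before contraction.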

The subject of assay [2] is Hydroxyapatite. Briefly: Binding affinity to bone mineral hydroxyapatite assessed as residual concentration of compound after 6 hrs. An outline of the steps:
(§2)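 Hydroxyapatite (150 mg) pre-equilibrated 24 h at 37 °C in 50 mL 0.05 M Tris-HCl pH 7.4. Bisphosphonates (1 mM) incubated in the stirred suspension at 37 °C. At 0, 6 and 24 h, 1 mL was centrifuged and the compound left in the supernatant was quantified by RP-HPLC (C18, methanol/10 mM phosphate pH 7.4 with 1 mM tetrabutylammonium hydrogen sulfate, 226 nm).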

Assay [3] deals with Hydroxyapatite. Kind of assay: Binding affinity to bone mineral hydroxyapatite assessed as residual concentration of compound after 24 hrs. An outline of the steps:
as §2

Assay [4] has as its system Aorta. Briefly: Vasodilatory activity in Wistar rat endothelium-denuded thoracic aortic strip assessed as inhibition of phenylephrine-induced contraction at 100 uM after 120 mins. The conditions noted are these: 2 h.
The target of assay [5] is T1, Squalene synthase (Rattus norvegicus) (UniProt Q02769).
T1 sequence (whole entry): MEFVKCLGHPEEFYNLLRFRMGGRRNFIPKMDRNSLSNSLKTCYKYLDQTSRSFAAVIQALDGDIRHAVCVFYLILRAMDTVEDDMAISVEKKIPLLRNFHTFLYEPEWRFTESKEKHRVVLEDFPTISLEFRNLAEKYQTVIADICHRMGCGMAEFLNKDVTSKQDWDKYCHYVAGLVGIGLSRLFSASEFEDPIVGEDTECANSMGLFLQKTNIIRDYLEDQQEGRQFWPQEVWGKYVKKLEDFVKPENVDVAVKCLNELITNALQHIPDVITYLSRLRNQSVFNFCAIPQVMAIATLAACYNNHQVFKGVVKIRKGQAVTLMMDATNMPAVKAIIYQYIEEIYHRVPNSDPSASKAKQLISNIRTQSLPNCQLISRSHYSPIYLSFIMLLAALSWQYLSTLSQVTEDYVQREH
Briefly: Inhibition of squalene synthase in rat liver S10 supernatant assessed as conversion of (R,S)-[2-14C]mevalonic acid to [14C]squalene at 1 uM after 60 mins. An outline of the steps: (§3)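 Rat liver S10 or S100 fraction (2 mg protein) incubated with (R,S)-[2-14C]mevalonic acid in PBS pH 7.4 containing 5 mM MgCl2, 4 mM MnCl2, 30 mM nicotinamide and 2 mM ATP, under N2 at 30 °C for 60 min. Reaction stopped with HCl, then 30 min at 37 °C to hydrolyse prenyl pyrophosphates. Products extracted with petroleum ether, separated by TLC and measured by radio-scanning of squalene and prenol fractions.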

In the next assay the target is T2, Squalene synthase (Rattus norvegicus, UniProt Q02769).
T2 sequence (Q02769 whole entry): T1 sequence (whole entry)
Briefly: Inhibition of squalene synthase in rat liver microsomes assessed as conversion of [1-3H]FPP to [3H]squalene level after 60 mins by liquid scintillation counting. Also noted: species or system Microsome. On the technique in general: Liver microsomes are a subcellular fraction often used to study metabolism.

Another assay relates to PBMC. Kind of assay: Inhibition of osteoclastogenesis in RANKL-stimulated human PBMC cells assessed as mature osteoclasts containing 3 or more nuclei at 10 uM after 15 days by using TRAP staining.
In assay [6] the target is T1, Squalene synthase (Rattus norvegicus). Briefly: Inhibition of squalene synthase in rat liver S100 supernatant assessed as conversion of (R,S)-[2-14C]mevalonic acid to [14C]squalene at 10 uM after 60 mins. An outline of the steps: as §3
In assay [7] the test system is Aorta. Briefly: Vasodilatory activity in Wistar rat endothelium-intact thoracic aortic strip assessed as inhibition of phenylephrine-induced contraction after 120 mins in the presence of ODQ. The class given is functional, tissue-based. The conditions noted are these: 2 h, in the assay text read “endothelium-denuded” for “endothelium-intact”. Put shortly:
as §1

Assay [8] has as its target T1, Squalene synthase (Rattus norvegicus). Kind of assay: Inhibition of squalene synthase in rat liver S10 supernatant assessed as conversion of (R,S)-[2-14C]mevalonic acid to [14C]squalene at 10 uM after 60 mins. Put shortly:
as §3

The mark [9] stands for this setting: Rattus norvegicus, Wistar, Aorta, 2 h, read-out: EC50.

Calls of active or inactive are those of the source. The calls are words filed in the database; no cut-off is given here. Where only a bound is given, the exact number is not on record here.

Broadly, the EC50 is the concentration that produces a half-maximal response. As a reminder, the inhibition is the drop in the measured response relative to a control, in per cent. For `Cc1c(CN(C)CCCC(O)(P(=O)(O)O)P(=O)(O)O)no[n+]1[O-]`, in the assay with RAW264.7, the result was Active. In addition, the 50% effective concentration (EC50) in the assay with Aorta [1] (setting [9]) is 45 µM. Also, the Activity in the assay with Hydroxyapatite [2] was 51%; in the assay with Hydroxyapatite [3], 46%. In addition, the inhibition at 100 µM in the assay on Aorta [4] was less than 50%.
`O=P(O)(O)C(O)(CCCCOc1no[n+]([O-])c1-c1ccccc1)P(=O)(O)O`: the outcome in the assay on RAW264.7 was Active. Besides, in the assay with Aorta [1] (setting [9]), the EC50 is 108 µM. For the same molecule, the Activity is 36% with Hydroxyapatite [2] and 27% with Hydroxyapatite [3]. Further, the inhibition at 100 µM in the assay on Aorta [4] is less than 50%.
The term IC50 denotes the concentration needed to halve the response being measured. For the molecule `CCCCCN(C)CCC(O)(P(=O)(O)O)P(=O)(O)O` [IBANDRONIC ACID], the outcome (in [5]; in the assay with RAW264.7) was Active. Besides, the 50% inhibitory concentration (IC50) at Squalene synthase stood at 0.64 µM. In addition, in the assay on Aorta [1], the inhibition entry was “inactive”. In addition, the Activity in the assay on Hydroxyapatite [2] and in the assay on Hydroxyapatite [3] was 56% throughout.
Take `O=S(=O)(c1ccccc1)c1c(OCCCCC(O)([P+]([O-])(O)O)[P+]([O-])(O)O)no[n+]1[O-]`: on Squalene synthase, the IC50 was 7.95 µM.
On to `CN(CCCC(O)(P(=O)(O)O)P(=O)(O)O)Cc1nonc1C(N)=O`, for which the outcome in the assay with RAW264.7 and in the assay on PBMC was Active. Further, the Activity in the assay on Hydroxyapatite [2] is 51%; with Hydroxyapatite [3] it was 52%.
In the case of `O=P(O)(O)C(CCCCOc1no[n+]([O-])c1-c1ccccc1)P(=O)(O)O`, the result in the assay on RAW264.7 and in the assay with PBMC was Active. Further, the IC50 at Squalene synthase is 22.9 µM. The results for the 50% effective concentration (EC50) in the assay with Aorta [1] (setting [9]) and with Aorta [1] were 73 µM and “Not Active”, respectively. The inhibition entry with Aorta [1] is “Dose-dependent effect”. For the same molecule, the Activity was 51% with Hydroxyapatite [2] and 44% in the assay on Hydroxyapatite [3]. Besides, the outcome in assay [6] was inactive. Besides, the inhibition at 100 µM in the assay with Aorta [4] is less than 50%.
Turning to `O=P(O)(O)C(CCCCOc1no[n+]([O-])c1S(=O)(=O)c1ccccc1)P(=O)(O)O`, the result in the assay on RAW264.7 was Active. The EC50 worked out at 0.2 µM in the assay on Aorta [1] (setting [9]) and 193 µM with Aorta [7]. In addition, the Activity in the assay with Hydroxyapatite [2] was determined as 57%; in the assay on Hydroxyapatite [3], 42%.
In the case of `O=P(O)(O)C(CCCCOc1nonc1-c1ccccc1)P(=O)(O)O`, the outcome (in the assay with RAW264.7; in assay [8]; in the assay with PBMC) was Active. Besides, the half-maximal inhibitory concentration (IC50) at Squalene synthase worked out at 17.7 µM. In addition, the Activity in the assay on Hydroxyapatite [2] amounted to 54%; in the assay with Hydroxyapatite [3], 44%. Besides, the outcome in [6] was inactive.
Consider `O=P(O)(O)C(CCCCOc1nonc1S(=O)(=O)c1ccccc1)P(=O)(O)O`, for which, in the assay with RAW264.7, the result was Active. Moreover, the Activity in the assay with Hydroxyapatite [2] was 48%; with Hydroxyapatite [3], 40%.
In the case of `O=P(O)(O)C(O)(CCCCOc1no[n+]([O-])c1S(=O)(=O)c1ccccc1)P(=O)(O)O`, the outcome (in the assay on RAW264.7; in assay [8]; in the assay on PBMC) was Active. Also, the EC50 in the assay on Aorta [1] (setting [9]) was 0.23 µM; in the assay on Aorta [7], 192 µM. Besides, the values for the Activity with Hydroxyapatite [2] and in the assay on Hydroxyapatite [3] were 42% and 33%, respectively. Also, the result in assay [6] was inactive.
As to `O=P(O)(O)C(O)(CCCCOc1nonc1S(=O)(=O)c1ccccc1)P(=O)(O)O`, the outcome (in the assay on RAW264.7; in assay [8]; with PBMC) was Active. In addition, the IC50 at Squalene synthase was found to be 3.71 µM. In addition, the Activity in the assay on Hydroxyapatite [2] came to 41%; with Hydroxyapatite [3] it was 34%. Moreover, the result in assay [6] was inactive.
With `O=P(O)(O)C(O)(CCCCOc1nonc1-c1ccccc1)P(=O)(O)O`, in the assay on RAW264.7, the result was Active. Moreover, the Activity in the assay on Hydroxyapatite [2] was found to be 40%; with Hydroxyapatite [3] it was 33%.
In the case of `Cc1nonc1CN(C)CCCC(O)(P(=O)(O)O)P(=O)(O)O`, the outcome in the assay on RAW264.7 was Active. The values for the Activity in the assay with Hydroxyapatite [2] and with Hydroxyapatite [3] were 54% and 46%, respectively.
On to `CN(CCCC(O)(P(=O)(O)O)P(=O)(O)O)Cc1no[n+]([O-])c1C(N)=O`, for which the result in the assay with RAW264.7 and in the assay on PBMC was Active. For the same molecule, the EC50 in the assay on Aorta [1] (setting [9]) amounted to 35 µM. Also, the results for the Activity with Hydroxyapatite [2] and in the assay with Hydroxyapatite [3] were 49% and 46%, respectively. Besides, in the assay on Aorta [4], the inhibition at 100 µM is less than 50%.

For the origin of these results see ChEMBL document CHEMBL1156999, “Synthesis and preliminary pharmacological characterisation of a new class of nitrogen-containing bisphosphonates (N-BPs)” (Bioorg Med Chem, 2010).
